# Compound activity: PubChem, several laboratories
# T cell HTS = modulators of CD8 T cell-vesicle binding, primary screen, mouse 2C CD8+ T cells, flow cytometry; response (vesicle binding), % at 7 µM; 2C CD8+ T cell-vesicle binding; active compounds read low; 330,000 compounds, 0.068% hits; AID 2052, 2009;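 active = response, share of CD8 T cells binding vesicles, and their 90th percentile fluorescence all below set limits, cut at about 80% in these data, passing the limit was not always enough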;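 note: values below 100% mean blocked vesicle binding to the CD8+ T cells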
#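 Incubation: binding step 1.5 h, 37 °C, antibody labelling 20 min, ice; system: murine 2C transgenic CD8+ T lymphocytes; technique: cytometric PE anti-B7-1 and Alexa647 anti-CD8 signals after 1% paraformaldehyde fixation; also added: QL9-charged Drosophila Ld/ICAM-1/B7-1 vesicles; control set: naked versus QL9-loaded vesicles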
# Granule exo inh = LAMP-1 surface exposure blockers, TALL-104 cells – cell-based, flow cytometry, MLPCN library, primary screen | inhibition, % at 10 µM | TALL-104 LAMP-1 surface exposure; cells stimulated with thapsigargin and PMA | 360,000 compounds, 0.66% hits | AID 651702, 2012;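 active = inhibition above about 55%, limit read from the data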
# EP2 modulator = EP2 receptor modulators, cAMP readout, primary screen, cell-based, HTRF cAMP, PGE2 stimulation | Prostaglandin E2 receptor EP2 subtype (Homo sapiens), P43116 | EP2-expressing cells, cAMP HTRF FRET, PGE2 co-stimulation | induction, % at 25 µM | 260,000 compounds, 0.83% hits | AID 940, 2007;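 active = compounds whose cAMP rise, as percent of the full-agonist control response, exceeds 60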;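 note: rat C6 glioma line stably carrying human EP2 under a CMV promoter; the protocol text gives 20 µM as final concentration; 100% = response of wells given 1 µM PGE2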
# Target sequence (P43116 whole entry, looked up): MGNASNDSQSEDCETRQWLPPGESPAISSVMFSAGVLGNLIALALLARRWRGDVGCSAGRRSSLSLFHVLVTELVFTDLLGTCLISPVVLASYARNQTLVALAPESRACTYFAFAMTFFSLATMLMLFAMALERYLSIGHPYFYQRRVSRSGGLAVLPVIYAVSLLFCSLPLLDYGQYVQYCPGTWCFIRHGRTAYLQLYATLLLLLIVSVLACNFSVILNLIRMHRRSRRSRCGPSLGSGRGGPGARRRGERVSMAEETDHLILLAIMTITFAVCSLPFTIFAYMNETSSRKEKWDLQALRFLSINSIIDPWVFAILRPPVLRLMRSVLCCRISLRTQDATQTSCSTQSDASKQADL
# EP2 antag = human EP2 receptor antagonists, primary screen, TR-FRET cAMP, C6 glioma cells; Prostaglandin E2 receptor EP2 subtype (Homo sapiens), P43116; C6 glioma cells expressing human EP2; cells stimulated with saturating PGE2; 260,000 compounds, 0.52% hits; inhibition, % at 25 µM;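 active = percent inhibition above 40 after rounding to a whole number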;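 note: rat C6 glioma host cells with rolipram phosphodiesterase inhibitor present; the protocol text gives 20 µM as final concentration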
# MC4R barr agon = MC4R agonists recruiting beta-arrestin, primary screen, cell-based, luminescence, agonist arm of biased-ligand search; activation, % at 8.9 µM; 360,000 compounds, 0.98% hits; U2OS MC4R beta-arrestin complementation; percent of melanotan II response, DMSO zero;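 active = activation above a per-plate cutoff, the mean activation of sample wells on that plate plus 3 SD, cut at about 8% in these data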
# Target sequence (P32245 whole entry, looked up): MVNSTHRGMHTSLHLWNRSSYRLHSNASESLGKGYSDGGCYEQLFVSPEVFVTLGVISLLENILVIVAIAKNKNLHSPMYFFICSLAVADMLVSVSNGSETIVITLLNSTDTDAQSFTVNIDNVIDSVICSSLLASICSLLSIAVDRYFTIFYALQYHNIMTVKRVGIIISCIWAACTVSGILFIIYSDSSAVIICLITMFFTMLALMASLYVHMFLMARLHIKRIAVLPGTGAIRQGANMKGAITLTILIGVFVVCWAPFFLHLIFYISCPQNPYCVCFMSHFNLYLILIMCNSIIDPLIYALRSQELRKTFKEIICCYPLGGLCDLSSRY
# MC4R antagonist = MC4R antagonists of cAMP signaling, primary screen, cell-based, TR-FRET, antagonist arm of biased-ligand search | Melanocortin receptor 4 (Homo sapiens), P32245 | 360,000 compounds, 0.48% hits | MC4R-expressing cells, MTII-stimulated cAMP, LANCE TR-FRET | inhibition, % at 6.5 µM;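 active = inhibition above its plate's cutoff, the mean of tested wells on that plate plus 3 SD, cut at about 29% in these data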;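 note: 0% = Melanotan II alone and 100% = Melanotan II plus saturating MCL0020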
#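 System: U2OS cells stably expressing human melanocortin 4 receptor (MC4R). Reagent: Melanotan II challenge after compound preincubation. Doses: 6.5 µM. Times: 30-min compound, 1-h challenge, 1-h detection, room temperature. Measured by: TR-FRET with Eu-cAMP and labeled anti-cAMP, 671 nm. Replicates: singlicate.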
# MC4R barr ag = MC4R beta-arrestin agonists, retest, confirmation, cell-based, luminescence, U2OS. U2OS MC4R beta-arrestin recruitment; scaled DMSO 0%, Melanotan II 100%. 2,400 compounds, 31% hits. AID 602192, 2012. shares compounds with MC4R barr agon. activation, % at 8.9 µM;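 active = mean activation across replicates above the hit cutoff set in the earlier primary screen, cut at about 8% in these data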
# MOR DOR agonist = agonists of MOR-DOR heterodimerization, counter-screen for MC4R biased agonist project, cell-based, luminescence | shares compounds with MC4R barr agon | U2OS PathHunter beta-arrestin, beta-gal luminescence; percent of deltorphin B response, DMSO zero | activation, % at 9.2 µM | 2,400 compounds, 5.8% hits | AID 602194, 2012;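 active = mean activation across replicates exceeds the hit threshold derived in the earlier primary screen, cut at about 18% in these data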;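 note: 100% = deltorphin B at 0.9 µM final and 0% = DMSO alone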
# * = called active by the depositor; i = inactive; ? = inconclusive; . = no result given. An excerpt weighted towards active compounds, which were near 2.6% of everything screened.
SMILES,T cell HTS,Granule exo inh,EP2 modulator,EP2 antag,MC4R barr agon,MC4R antagonist,MC4R barr ag,MOR DOR agonist
COc1ccc(NC(=O)c2ccccc2NC(=O)CSc2ccccc2)cc1,266.5,-9.1,13.7,6.9,13.4*,0.9,-0.9,4.7
Cc1ccc(-c2csc(N(C)C(=O)c3c(C)nn(-c4ccccc4)c3Cl)n2)cc1,281.8,-3.9,-10.3,.,15.7*,0.9,7.7,3.2
O=[N+]([O-])c1ccc(/C=C/c2ccc3cccc([N+](=O)[O-])c3n2)cc1,476.2,-3.6,-14.1,11.5,10.0*,4.4,4.2,7.1
CCOc1ccc(CC(=O)Nc2c(C(=O)Nc3ccccc3)oc3ccccc23)cc1OCC,675.3,-1.8,3.1,10.4,15.0*,2.3,10.9*,0.6
CSc1nc(Sc2ccc(Cl)cc2)c2ccccc2n1,563.0,-2.3,47.7,.,4.0,1.6,.,.
CCc1c(C2(O)CCCCC2)[nH]c2ncccc12,484.2,-3.7,.,.,-1.3,6.5,.,.
COc1ccccc1OCC#CCn1ccnc1,351.4,-7.6,6.5,6.3,-3.9,0.1,.,.
COc1cc(C(=O)N2CCCC(c3cc(C(=O)NCc4ccccc4)no3)C2)cc(OC)c1C (stereo not drawn),.,-0.7,.,.,-2.0,-2.7,.,.
COc1ccc(N2C(=O)c3ccc(C(=O)OC(C)C)cc3C2=O)cc1,230.5,2.8,6.2,22.3,0.6,3.9,.,.
CCSc1ccc(-c2nn(-c3ccccc3)cc2/C=C(/C#N)C(=O)NCCCOC)cc1,731.7,3.1,1.7,2.3,21.9*,-18.6,39.8*,18.8*
Cc1cc(OCC(=O)NC2CC(C)(C)NC(C)(C)C2)c(C)cc1Br,287.3,0.0,.,.,-1.2,0.6,.,.
Cc1[nH]c(=O)[nH]c(=O)c1Cc1cccc2ccccc12,336.8,-2.7,-6.2,10.4,2.0,15.4,.,.
O=C1/C(=C\c2c(NCCOCCO)nc3ccccn3c2=O)SC(=S)N1Cc1ccco1,356.1,-0.4,.,.,10.3*,-2.2,5.0,7.7
COC(=O)c1cc(Nc2cc(C)c3c(O)cccc3n2)cc(C(=O)OC)c1,215.4,33.8,-41.9,3.4,11.7*,11.6,6.9,8.4
CCC(C)c1ccc(OCCn2cc(/C=N/NC(=O)CSc3nnc(C)s3)c3ccccc32)cc1 (stereo not drawn),313.6,17.1,-19.0,4.8,15.7*,15.9,4.8,5.3
COc1ccc(C(=O)N2CCCCC2c2ccc[n+](C)c2)cc1 (stereo not drawn),.,.,-2.7,13.3,.,.,.,.
O=[N+]([O-])c1cc(S(=O)(=O)N2CCCC2)ccc1N/N=C/c1cccs1,120.5,-2.2,21.6,2.7,20.2*,-6.8,2.4,3.5
O=[N+]([O-])c1ccccc1NC(=S)N/N=C/c1ccc(O)c(O)c1,113.4,?,-37.3,10.4,-1.7,-2.0,.,.
N#Cc1ccccc1N/C=C/C(=O)c1ccc(Cl)cc1,422.7,54.6,.,.,12.6*,2.9,3.4,2.9
Clc1nssc1=Nc1nncs1,0.0,-4.1,.,.,-3.3,-9.5,.,.
COc1cc(/C=N/N2CCN(C3c4ccccc4-c4ccccc43)CC2)ccc1O,203.5,1.3,54.6,10.3,4.8,0.9,.,.
CC(C)c1ccc(N(CC(=O)N2CCOCC2)S(C)(=O)=O)cc1,201.4,-7.9,.,.,-1.5,1.4,.,.
NC(=O)C(Cc1ccccc1)N1C(=O)c2ccccc2C1=O (stereo not drawn),258.4,-3.2,7.9,-3.1,-1.0,9.5,.,.
COc1ccc(-c2onc(C)c2-c2ccc(C(=O)OC(C)C)o2)c(O)c1,181.9,7.3,7.0,.,11.7*,14.2,7.1,9.3
CCc1ccc(-n2ccc(=O)c(C(=O)O)n2)cc1,374.7,3.9,.,.,-1.5,7.4,.,.
SMILES,T cell HTS,Granule exo inh,EP2 modulator,EP2 antag,MC4R barr agon,MC4R antagonist,MC4R barr ag,MOR DOR agonist
O=C(Cn1nc(Cl)nc1Cl)c1ccc2c(c1)OCCO2,527.2,-1.9,20.5,15.5,3.2,3.9,.,.
CC(=O)c1ccc(Cc2ccc(C(C)=O)s2)s1,.,-6.3,.,.,11.0*,-0.3,11.8*,2.2
O=C(COC(=O)c1cc([N+](=O)[O-])ccc1NCc1ccccc1Cl)NCC(F)(F)F,59.8,-3.1,-4.0,5.2,12.7*,2.0,3.7,4.3
C=CCn1c(=S)[nH]c2scc(-c3ccc(C)o3)c2c1=O,250.4,15.7,-6.8,34.3,-2.1,10.8,.,.
COc1ccc(C2c3ccc(O)cc3Oc3ncn4nc(-c5ccccn5)nc4c32)cc1 (stereo not drawn),202.3,-5.0,-101.2,2.4,48.7*,2.9,9.5*,10.2
CCNC(=S)N(Cc1cccs1)Cc1cc2c(C)cc(C)cc2[nH]c1=O,.,.,-19.4,16.7,.,.,.,.
COc1ccccc1NC(=O)COC(=O)c1ccc2c(c1)OCCO2,231.1,13.5,.,.,18.7*,9.3,3.1,2.7
Fc1ccc(-c2nnsc2Sc2ccccn2)cc1,260.8,-0.5,-2.5,8.0,12.2*,0.6,-1.1,2.8
CCNc1ccc(C(=O)OCC(=O)NCc2ccccc2Cl)cc1[N+](=O)[O-],160.1,-3.1,33.5,1.6,16.0*,-0.1,7.0,3.1
CCn1c2ccccc2c2cc(NC(=O)COc3ccccc3)ccc21,564.9,-0.2,-63.0,9.7,25.9*,-6.6,2.2,3.4
Cc1ccc(NC(=O)c2cc(S(=O)(=O)Nc3ccc(C)cc3)cs2)cc1,100.3,-2.3,.,18.2,9.6*,-3.0,13.3*,17.2
Cc1c(C#N)c2ncn(CCCN(C)C)c(=O)c2n1-c1ccccc1,147.1,-1.7,-10.5,11.9,-1.6,2.3,.,.
COc1ccccc1CC(=O)Nc1ccc(-c2noc(COc3ccc(Br)cc3)n2)cc1,531.5,1.5,-7.8,3.8,25.7*,9.1,8.0,18.7*
CCn1c2ccccc2c2cc(NC(=O)COC(=O)c3ccccc3F)ccc21,168.7,-0.1,-9.5,4.2,9.8*,11.7,3.2,3.9
